Like-named read-outs stand apart in the source and are kept apart here.
Legend:
[1] = target: T1, σ1R (Cavia porcellus, UniProt Q60492); test: σ1R radioligand binding with [3H]; design: species or system guinea pig; settings: for Ki σ2R /Ki σ1R: selectivity ratio σ2R over σ1R
Method in brief: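 Membranes from frozen whole guinea pig brain. Each tube held 3 nmol/L [3H](+)-pentazocine (28 Ci/mmol) and 8.0 mg tissue.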

[2] = In vitro microsomal stability in RLMs; format: in vitro ADME, rat; settings: for microsomal CLint at 1 μM: rat, rat liver microsomes, pH 7.4
Method in brief: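 Test compound at 1 μM (spiked from 200 μM stock) in 50 mM phosphate buffer pH 7.4 with 1 mg protein/mL rat liver microsomes and 3 mM MgCl2. Mixture pre-incubated 5 min at 37 ± 0.5 °C, then started with NADPH (1 mM final) and shaken for 30 min. Aliquots taken at 0, 5, 10, 15, 20 and 30 min, quenched in ice-cold acetonitrile with internal standard, filtered and analysed by LC-MS/MS. Controls: verapamil (positive) and no-NADPH mixture (negative).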

[3] = Metabolic soft spot identification of 12 in RLMs; format: in vitro ADME, rat; settings: RLMs with NADPH
Method in brief: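 Test compound at 10 μM in 50 mM phosphate buffer pH 7.4 with 1 mg protein/mL rat liver microsomes, pre-incubated 5 min at 37 ± 0.5 °C with shaking. Reaction started with NADPH (1 mM final). Samples taken at 0 min (control) and 10 min, mixed with an equal volume of ice-cold acetonitrile, vortexed 2 min and centrifuged at 10,000 g for 5 min. Supernatant analysed by LC-HRMS on a QToF.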

[4] = target: T1, σ1R; settings: selectivity ratio; ref Yous et al. 2005; cited from earlier work
[5] = target: σ2R; settings: read-out: Ki (nM ± SEM) σ2R; ref Yous et al. 2005; cited from earlier work

T1 sequence (Q60492 whole entry): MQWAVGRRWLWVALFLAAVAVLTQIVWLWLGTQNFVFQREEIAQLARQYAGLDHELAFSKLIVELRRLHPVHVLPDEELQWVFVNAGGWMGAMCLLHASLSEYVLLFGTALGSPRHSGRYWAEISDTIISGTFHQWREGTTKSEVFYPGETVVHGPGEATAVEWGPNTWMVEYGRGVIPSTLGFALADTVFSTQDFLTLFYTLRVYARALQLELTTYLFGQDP

SMILES | Ki [1] [nM] | Ki σ2R /Ki σ1R [1] | microsomal CLint at 1 μM [2] [µL/min/mg] | remaining unmodified at the end of 10 min incubation [3] | Ki σ2R /Ki σ1R [4] | t1/2 (in vitro hepatic microsomal half-life) ([2]; RLMs 1 mg protein/mL, 1 μM compound, NADPH, 37 °C) [min] | Ki [5] [nM]
CCCc1ccc2c(c1)sc(=O)n2CCNC12CC3CC(CC(C3)C1)C2 [Compound 9, 3-{2-[(Adamantan-1-yl)amino]ethyl}−6-propylbenzo[d]thiazol-2(3H)-one] | 11.2 ± 0.68 | 6.2 | 280 |  |  |  | 
CCC(=O)c1ccc2c(c1)sc(=O)n2CCN(C)C12CC3CC(CC(C3)C1)C2 [Compound 11, 3-{2-[(Adamantan-1-yl)(methyl)amino]ethyl}−6-propionylbenzo[d]thiazol-2(3H)-one] | 12.9 ± 1.84 | 8.7 | 560 |  |  |  | 
CCC(=O)c1ccc2c(c1)sc(=O)n2CCNC12CC3CC(CC(C3)C1)C2 [Compound 8, 3-{2-[(Adamantan-1-yl)amino]ethyl}−6-propionylbenzo[d]thiazol-2(3H)-one] | 11.2 ± 1.26 | 6.3 | 160 |  |  |  | 
O=c1sc2ccccc2n1CCNC12CC3CC(CC(C3)C1)C2 [Compound 7, 3-{2-[(Adamantan-1-yl)amino]ethyl}benzo[d]thiazol-2(3H)-one] | 131 ± 9.94 | 0.5 | 460 |  |  |  | 
CN(CCn1c(=O)sc2ccccc21)C12CC3CC(CC(C3)C1)C2 [Compound 10, 3-{2-[(Adamantan-1-yl)(methyl)amino]ethyl}benzo[d]thiazol-2(3H)-one] | 12.9 ± 1.8 | 6.6 | 650 |  |  |  | 
CCCc1ccc2c(c1)sc(=O)n2CCN(C)C12CC3CC(CC(C3)C1)C2 [Compound 12, 3-{2-[(Adamantan-1-yl)(methyl)amino]ethyl}−6-propylbenzo[d]thiazol-2(3H)-one] | 7.2 ± 0.88 | 61 | 370 | ca. 6% |  |  | 
CCCc1ccc2c(c1)sc(=O)n2CCN1CCCCCC1 [SN56, 3-[2-(azepan-1-yl)ethyl]-6-propylbenzo[d]thiazol-2(3H)-one, reference compound] |  |  | 710 |  | >1000 | 0.98 | > 1000
